Measurements taken from ChEMBL document CHEMBL4725436, “Gibberellin JRA-003: A Selective Inhibitor of Nuclear Translocation of IKKα” (ACS Med Chem Lett, 2020).
Calls of active or inactive are those of the source. The rule behind the calls is not given here.

Assays:
SUD4 = test: Cytotoxicity against human SU-DHL-4 cells assessed as reduction in cell viability measured after 24 hrs by CellTiter-Glo luminescent assay; type: functional, cell-based; details: SU-DHL-4, 24 h
In short: (§1)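 High-throughput viability screen of test agents across a panel of 22 cancerous and noncancerous human cell lines. Viability was read by CellTiter-Glo luminescence.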

[1] = Selectivity index, ratio of IC50 for human Hs578Bst cells to EC50 for human HCC1599 cells measured after 24 hrs by CellTiter-Glo luminescent assay; type: toxicity; details: Hs578Bst cells (IC50) versus HCC1599 cells (EC50); in short: as §1
[2] = Cytotoxicity against human Hs578Bst cells assessed as reduction in cell viability measured after 24 hrs by CellTiter-Glo luminescent assay; type: cell-based; in short: as §1
[3] = Cytotoxicity against human Hs895T cells assessed as reduction in cell viability measured after 24 hrs by CellTiter-Glo luminescent assay; type: functional, cell-based; in short: as §1
HEK-293T [4] = test: Cytotoxicity against human HEK293T cells assessed as reduction in cell viability measured after 24 hrs by CellTiter-Glo luminescent assay; type: cell-based; in short: as §1
HEK-293T [5] = test: Inhibition of IKKalpha/IKKbeta in human HEK293T cells transfected with firefly luciferase gene assessed as inhibition of NF-kappaB signalling at 10 uM by luciferase reporter gene assay; type: cell-based
[6] = Selectivity index, ratio of IC50 for human Hs578Bst cells to EC50 for human RC-K8 cells measured after 24 hrs by CellTiter-Glo luminescent assay; type: toxicity; details: Hs578Bst cells (IC50) versus RC-K8 cells (EC50); in short: as §1
[7] = Selectivity index, ratio of IC50 for human HS895SK cells to EC50 for human SU-DHL-4 cells measured after 24 hrs by CellTiter-Glo luminescent assay; in short: as §1
[8] = Inhibition of IKKalpha/IKKbeta in human HEK293T cells transfected with firefly luciferase gene assessed as inhibition of IL-1 beta-stimulated NF-kappaB signalling preincubated for 1 hr followed by IL-1 beta stimulation measured after 3 hrs by luciferase reporter gene assay; type: cell-based; details: HEK-293T
[9] = target: T1, Inhibitor of nuclear factor kappa-B kinase subunit beta (Homo sapiens) (UniProt O14920); test: Inhibition of JRA-031 binding to IKKbeta in TNF-alpha-stimulated human HEK293T cells at 1 uM pretreated with compound for 1 hr followed by labeling with JRA-031 for 1 hr followed by stimulation with TNF-alpha for 1 hr by pull down based mass spectrometry; type: cell-based; details: HEK-293T
T1 sequence (whole entry): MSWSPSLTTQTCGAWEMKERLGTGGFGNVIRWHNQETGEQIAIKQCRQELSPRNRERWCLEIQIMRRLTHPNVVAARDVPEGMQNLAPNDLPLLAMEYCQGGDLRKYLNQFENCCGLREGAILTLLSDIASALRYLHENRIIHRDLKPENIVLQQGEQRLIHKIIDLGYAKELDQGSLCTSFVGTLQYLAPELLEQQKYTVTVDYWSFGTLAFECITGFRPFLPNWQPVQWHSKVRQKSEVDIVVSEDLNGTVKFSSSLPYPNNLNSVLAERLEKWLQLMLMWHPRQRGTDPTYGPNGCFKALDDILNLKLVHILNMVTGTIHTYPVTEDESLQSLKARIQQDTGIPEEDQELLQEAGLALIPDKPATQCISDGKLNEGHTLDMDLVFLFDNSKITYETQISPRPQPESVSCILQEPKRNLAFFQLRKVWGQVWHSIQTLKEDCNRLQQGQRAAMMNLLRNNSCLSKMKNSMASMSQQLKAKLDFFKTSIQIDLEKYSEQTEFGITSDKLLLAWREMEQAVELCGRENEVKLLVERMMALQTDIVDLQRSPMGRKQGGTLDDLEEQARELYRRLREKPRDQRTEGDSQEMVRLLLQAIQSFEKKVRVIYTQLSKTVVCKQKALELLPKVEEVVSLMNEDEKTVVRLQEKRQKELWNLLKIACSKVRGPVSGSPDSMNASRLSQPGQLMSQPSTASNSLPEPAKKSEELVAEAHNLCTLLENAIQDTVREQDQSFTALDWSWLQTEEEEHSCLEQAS

PSN1 = test: Cytotoxicity against human PSN1 cells assessed as reduction in cell viability measured after 24 hrs by CellTiter-Glo luminescent assay; type: functional, cell-based; details: PSN1, 24 h; in short: as §1
[10] = Selectivity index, ratio of IC50 for human Hs888Lu cells to EC50 for human RC-K8 cells measured after 24 hrs by CellTiter-Glo luminescent assay; type: toxicity; details: Hs888Lu cells (IC50) versus RC-K8 cells (EC50); in short: as §1
[11] = Selectivity index, ratio of IC50 for human Hs888Lu cells to EC50 for human CA46 cells measured after 24 hrs by CellTiter-Glo luminescent assay; type: toxicity; details: Hs888Lu cells (IC50) versus CA46 cells (EC50); in short: as §1
[12] = target: T2, Inhibitor of nuclear factor kappa-B kinase subunit alpha (Homo sapiens) (UniProt O15111); test: Inhibition of JRA-031 binding to IKKalpha in TNF-alpha-stimulated human HEK293T cells at 1 uM pretreated with compound for 1 hr followed by labeling with JRA-031 for 1 hr followed by stimulation with TNF-alpha for 1 hr by pull down based mass spectrometry; type: cell-based; details: HEK-293T
T2 sequence (whole entry): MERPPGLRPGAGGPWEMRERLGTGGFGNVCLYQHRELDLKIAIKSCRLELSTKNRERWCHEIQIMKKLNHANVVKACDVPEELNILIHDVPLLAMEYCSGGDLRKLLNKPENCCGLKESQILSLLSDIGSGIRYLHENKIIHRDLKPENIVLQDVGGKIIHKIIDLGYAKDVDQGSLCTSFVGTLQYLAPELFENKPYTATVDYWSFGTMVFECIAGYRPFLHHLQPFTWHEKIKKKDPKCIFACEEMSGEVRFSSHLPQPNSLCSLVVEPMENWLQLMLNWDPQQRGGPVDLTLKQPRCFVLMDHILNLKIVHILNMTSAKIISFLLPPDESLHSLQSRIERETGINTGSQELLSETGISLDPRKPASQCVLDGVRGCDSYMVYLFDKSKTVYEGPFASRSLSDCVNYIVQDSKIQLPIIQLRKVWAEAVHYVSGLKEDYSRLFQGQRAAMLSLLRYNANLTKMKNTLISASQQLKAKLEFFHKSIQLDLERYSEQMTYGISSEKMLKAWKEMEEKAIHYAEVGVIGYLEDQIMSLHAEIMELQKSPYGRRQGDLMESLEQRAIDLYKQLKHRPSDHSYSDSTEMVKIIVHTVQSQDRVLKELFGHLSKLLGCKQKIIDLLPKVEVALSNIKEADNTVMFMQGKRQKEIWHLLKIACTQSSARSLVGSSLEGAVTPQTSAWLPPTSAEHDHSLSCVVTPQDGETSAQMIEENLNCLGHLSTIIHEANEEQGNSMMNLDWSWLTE

[13] = target: T1, Inhibitor of nuclear factor kappa-B kinase subunit beta (Homo sapiens); test: Inhibition of IKK beta nuclear translocation in human HEK-293T cells assessed as reduction in IKK beta level in nucleus at 15 uM pretreated with compound for 1 hr followed by stimulation with IL-1 beta for 3 hrs by western blot analysis; type: subcellular
In short: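 HEK 293T cells were pretreated with vehicle or test agent, then stimulated with IL-1β (or vehicle). Cells were lysed and nuclei separated, and the cytosolic and nuclear fractions were each probed for IKKα and IKKβ by Western blotting.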

IC50 [8]: 6 µM
inhibition [9]: Active
inhibition [12]: Active
inhibition [13]: Active
SMILES: C=C1C[C@]23C[C@@]1(O)CC[C@H]2[C@@]12C=CC(=O)[C@@](C)(C(=O)O1)[C@H]2[C@@H]3C(=O)OC
EC50 (SUD4): < 0.04 µM
selectivity ratio at 24 h [1]: 500
IC50 [2]: > 10 µM
EC50 [3]: 9.2 µM
IC50 (HEK-293T [4]): > 10 µM
inhibition (HEK-293T [5]): 100%
selectivity ratio at 24 h [6]: 500
Ratio IC50/EC50 [7]: 500
IC50 (PSN1): > 10 µM
selectivity ratio at 24 h [10]: 500
selectivity ratio at 24 h [11]: 500
